{"source": "ChEMBL document CHEMBL1134269", "about": "“Structure-affinity relationships of a unique nicotinic ligand: N(1)-dimethyl-N(4)-phenylpiperazinium iodide (DMPP)” (J Med Chem, 2001)", "key": {"[1]": {"target": "Neuronal acetylcholine receptor; alpha4/beta2 (Rattus norvegicus, UniProt P09483+P12390)", "sequence (P09483 whole entry)": "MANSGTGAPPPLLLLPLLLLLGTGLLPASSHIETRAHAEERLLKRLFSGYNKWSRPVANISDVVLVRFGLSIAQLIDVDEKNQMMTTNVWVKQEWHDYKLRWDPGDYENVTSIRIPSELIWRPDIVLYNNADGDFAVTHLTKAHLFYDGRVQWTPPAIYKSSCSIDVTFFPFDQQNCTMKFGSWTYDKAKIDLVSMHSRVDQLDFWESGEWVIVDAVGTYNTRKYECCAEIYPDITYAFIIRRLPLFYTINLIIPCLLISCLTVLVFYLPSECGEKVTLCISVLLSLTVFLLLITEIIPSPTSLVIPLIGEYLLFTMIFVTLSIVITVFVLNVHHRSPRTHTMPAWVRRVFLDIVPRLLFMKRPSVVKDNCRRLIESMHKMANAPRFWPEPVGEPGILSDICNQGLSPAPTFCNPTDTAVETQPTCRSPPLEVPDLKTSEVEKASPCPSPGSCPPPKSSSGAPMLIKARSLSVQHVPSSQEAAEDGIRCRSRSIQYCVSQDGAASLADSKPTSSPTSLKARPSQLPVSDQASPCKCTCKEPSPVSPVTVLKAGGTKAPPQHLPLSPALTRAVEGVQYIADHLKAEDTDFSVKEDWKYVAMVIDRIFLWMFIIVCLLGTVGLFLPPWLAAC", "sequence (P12390 whole entry)": "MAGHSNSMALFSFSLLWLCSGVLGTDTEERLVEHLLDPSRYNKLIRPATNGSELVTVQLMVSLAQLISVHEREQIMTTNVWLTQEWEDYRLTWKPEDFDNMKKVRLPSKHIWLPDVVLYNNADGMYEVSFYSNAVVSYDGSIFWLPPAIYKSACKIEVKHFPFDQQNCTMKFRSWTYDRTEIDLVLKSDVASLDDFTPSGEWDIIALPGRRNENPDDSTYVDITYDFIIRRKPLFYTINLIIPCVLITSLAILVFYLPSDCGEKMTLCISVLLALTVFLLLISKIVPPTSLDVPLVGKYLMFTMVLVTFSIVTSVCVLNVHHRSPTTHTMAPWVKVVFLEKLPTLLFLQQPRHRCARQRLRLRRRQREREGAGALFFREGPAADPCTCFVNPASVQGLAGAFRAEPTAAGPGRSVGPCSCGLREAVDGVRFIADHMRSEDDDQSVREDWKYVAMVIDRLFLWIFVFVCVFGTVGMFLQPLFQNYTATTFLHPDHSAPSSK", "experiment": "Binding affinity against nicotinic receptors from rat brain using [3H]cytisine as radioligand", "how_it_was_run": "(§1)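 Rat brain homogenate membranes (15 mg wet tissue) in 50 mmol Tris-HCl, pH 7.4 at 2 °C, with NaCl, KCl, MgCl₂ and CaCl₂. Incubated 75 min at 2 °C with 2 nmol [³H]-cytisine. Separated by GF/C filtration. Nonspecific binding defined with […] (–)-nicotine bitartrate. Ki calculated by Cheng-Prusoff using Kd 1.5 nmol.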"}, "[2]": {"experiment": "Compound was evaluated for pKi", "how_it_was_run": "as §1"}, "Mus musculus [3]": {"tested_on": "Mus musculus", "experiment": "Minimal analgesic dose of compound injected intracerebroventricularly", "assay_type": "functional", "how_it_was_run": "(§2)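 Mouse hot-plate test with compounds given icv. Minimum analgesic dose recorded; efficacy expressed relative to 5 μg morphine icv. Nicotinic origin of analgesia tested by reversal with mecamylamine 2 mg/kg i.p.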"}, "Mus musculus [4]": {"tested_on": "Mus musculus", "experiment": "Effect(%) respect to that of 5 ug/kg of morphine injected intracerebroventricularly", "assay_type": "functional", "how_it_was_run": "as §2"}, "[5]": {"target": "Neuronal acetylcholine receptor subunit alpha-7 (Rattus norvegicus, UniProt Q05941)", "sequence (Q05941 whole entry)": "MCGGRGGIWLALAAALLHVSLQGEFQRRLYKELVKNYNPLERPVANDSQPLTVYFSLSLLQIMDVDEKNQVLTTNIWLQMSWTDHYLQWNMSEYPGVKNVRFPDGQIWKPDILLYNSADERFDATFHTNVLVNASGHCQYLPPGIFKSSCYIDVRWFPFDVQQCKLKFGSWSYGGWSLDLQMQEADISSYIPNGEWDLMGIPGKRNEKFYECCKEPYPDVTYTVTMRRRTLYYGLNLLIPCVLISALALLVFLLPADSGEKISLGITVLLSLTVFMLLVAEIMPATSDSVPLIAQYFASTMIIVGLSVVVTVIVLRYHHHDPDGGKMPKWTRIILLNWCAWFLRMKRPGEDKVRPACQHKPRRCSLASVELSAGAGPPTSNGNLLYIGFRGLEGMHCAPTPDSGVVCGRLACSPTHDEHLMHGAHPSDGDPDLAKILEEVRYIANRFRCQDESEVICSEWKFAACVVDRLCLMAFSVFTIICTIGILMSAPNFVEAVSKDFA", "experiment": "compound was evaluated for pKi"}}}
{"smiles": "CN1CCN(c2ccc(N)cc2)CC1", "values": [{"measurement": "Ki", "setting": "[1]", "value": "> 10", "unit": "µM"}]}
{"smiles": "CN1CCN(C2=CC(=O)CCC2)CC1", "values": [{"measurement": "Ki", "setting": "[1]", "value": "> 10", "unit": "µM"}]}
{"smiles": "Fc1ccc(N2CCNCC2)cc1", "values": [{"measurement": "Ki", "setting": "[1]", "value": "> 10", "unit": "µM"}]}
{"smiles": "Cc1ccccc1N1CCN(C)CC1", "values": [{"measurement": "Ki", "setting": "[1]", "value": "> 10", "unit": "µM"}]}
{"smiles": "CN1CCN(c2cccc(O)c2)CC1", "values": [{"measurement": "Ki", "setting": "[1]", "value": "> 10", "unit": "µM"}]}
{"smiles": "CN1CCN(c2cccc(N)c2)CC1", "values": [{"measurement": "Ki", "setting": "[1]", "value": 0.18, "unit": "µM"}, {"measurement": "Log Ki", "setting": "[2]", "value": -6.74}]}
{"smiles": "CN1CC=C(c2cccnc2)CC1.Cl", "values": [{"measurement": "M.A.D", "setting": "Mus musculus [3]", "value": 1, "unit": "µg/kg"}, {"measurement": "Efficacy", "setting": "Mus musculus [4]", "value": 36.5, "unit": "%"}]}
{"smiles": "C[N+]1(C)CCN(c2ccc3c(c2)OCO3)CC1.[I-]", "values": [{"measurement": "Ki", "setting": "[1]", "value": 0.672, "unit": "µM"}, {"measurement": "Log Ki", "setting": "[2]", "value": -6.17}]}
{"smiles": "CC(=O)c1ccc(N2CCN(C)CC2)cc1", "values": [{"measurement": "Ki", "setting": "[1]", "value": "> 10", "unit": "µM"}]}
{"smiles": "CN1CCN(C2=CC(=O)CC2)CC1", "values": [{"measurement": "Ki", "setting": "[1]", "value": "> 10", "unit": "µM"}]}
{"smiles": "CN1CCN(c2cccc(C#N)c2)CC1", "values": [{"measurement": "Ki", "setting": "[1]", "value": "> 10", "unit": "µM"}]}
{"smiles": "CN1CCN(c2cccc(F)c2)CC1.O=C(O)C(=O)O", "values": [{"measurement": "Ki", "setting": "[1]", "value": 6.5, "unit": "µM"}, {"measurement": "Log Ki", "setting": "[2]", "value": -5.19}]}
{"smiles": "CN1CCC(c2ccccc2)CC1", "values": [{"measurement": "Ki", "setting": "[1]", "value": "> 10", "unit": "µM"}]}
{"smiles": "CN1CCN(c2ccc(F)cc2)CC1", "values": [{"measurement": "Ki", "setting": "[1]", "value": "> 10", "unit": "µM"}]}
{"smiles": "CN1CCN(c2cccc(C(F)(F)F)c2)CC1", "values": [{"measurement": "Ki", "setting": "[1]", "value": "> 10", "unit": "µM"}]}
{"smiles": "CC(=O)Nc1cccc(N2CCN(C)CC2)c1", "values": [{"measurement": "Ki", "setting": "[1]", "value": "> 10", "unit": "µM"}]}
{"smiles": "FC(F)(F)c1cccc(N2CCNCC2)c1", "values": [{"measurement": "Ki", "setting": "[1]", "value": "> 10", "unit": "µM"}]}
{"smiles": "CC(=O)Oc1cccc(N2CCN(C)CC2)c1", "values": [{"measurement": "Ki", "setting": "[5]", "value": 0.794, "unit": "µM"}, {"measurement": "Ki", "setting": "[1]", "value": 0.8, "unit": "µM"}]}
{"smiles": "CN1CCN(c2cccnn2)CC1.O=C(O)C(=O)O", "values": [{"measurement": "Ki", "setting": "[1]", "value": 0.386, "unit": "µM"}, {"measurement": "Log Ki", "setting": "[2]", "value": -6.41}]}
{"smiles": "c1cc(N2CCNCC2)ccn1", "values": [{"measurement": "Ki", "setting": "[1]", "value": "> 10", "unit": "µM"}]}
{"smiles": "CN1CCN(c2cccc(Cl)c2)CC1", "values": [{"measurement": "Ki", "setting": "[1]", "value": "> 10", "unit": "µM"}]}
{"smiles": "Fc1cccc(N2CCNCC2)c1", "values": [{"measurement": "Ki", "setting": "[1]", "value": "> 10", "unit": "µM"}]}
{"smiles": "CC(=O)c1ccc(N2CCNCC2)cc1", "values": [{"measurement": "Ki", "setting": "[1]", "value": "> 10", "unit": "µM"}]}
{"smiles": "c1cc2c(cc1N1CCNCC1)OCO2", "values": [{"measurement": "Ki", "setting": "[1]", "value": "> 10", "unit": "µM"}]}
{"smiles": "CN1CCN(c2ccc([N+](=O)[O-])cc2)CC1", "values": [{"measurement": "Ki", "setting": "[1]", "value": "> 10", "unit": "µM"}]}
{"smiles": "CN1CCN(c2ccc(O)cc2)CC1", "values": [{"measurement": "Ki", "setting": "[1]", "value": "> 10", "unit": "µM"}]}
{"smiles": "CN1CCN(c2ccc3c(c2)OCO3)CC1", "values": [{"measurement": "Ki", "setting": "[1]", "value": "> 10", "unit": "µM"}]}
{"smiles": "CN1CC=C(c2ccccc2)CC1", "values": [{"measurement": "Ki", "setting": "[1]", "value": "> 10", "unit": "µM"}]}
{"smiles": "Cc1cccc(N2CCN(C)CC2)c1", "values": [{"measurement": "Ki", "setting": "[1]", "value": "> 10", "unit": "µM"}]}
{"smiles": "O=C(O)C(=O)O.c1cncc(N2CCNCC2)c1", "values": [{"measurement": "Ki", "setting": "[1]", "value": 0.09, "unit": "µM"}, {"measurement": "M.A.D", "setting": "Mus musculus [3]", "value": 50, "unit": "µg/kg"}, {"measurement": "Log Ki", "setting": "[2]", "value": -7.05}, {"measurement": "Efficacy", "setting": "Mus musculus [4]", "value": 51.1, "unit": "%"}]}
{"smiles": "O=[N+]([O-])c1cccc(N2CCNCC2)c1", "values": [{"measurement": "Ki", "setting": "[1]", "value": "> 10", "unit": "µM"}]}
